Each structure is given as a SMILES string. Active and inactive are the calls of the source.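 The calls were made as follows: active = current rise at least 3 SD above the untreated control mean in each of two repeat wells; inactive = the rest.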

The values that follow come from PubChem BioAssay.

Chain of Potassium voltage-gated channel subfamily KQT member 1 (Homo sapiens) (P51787 whole entry, looked up): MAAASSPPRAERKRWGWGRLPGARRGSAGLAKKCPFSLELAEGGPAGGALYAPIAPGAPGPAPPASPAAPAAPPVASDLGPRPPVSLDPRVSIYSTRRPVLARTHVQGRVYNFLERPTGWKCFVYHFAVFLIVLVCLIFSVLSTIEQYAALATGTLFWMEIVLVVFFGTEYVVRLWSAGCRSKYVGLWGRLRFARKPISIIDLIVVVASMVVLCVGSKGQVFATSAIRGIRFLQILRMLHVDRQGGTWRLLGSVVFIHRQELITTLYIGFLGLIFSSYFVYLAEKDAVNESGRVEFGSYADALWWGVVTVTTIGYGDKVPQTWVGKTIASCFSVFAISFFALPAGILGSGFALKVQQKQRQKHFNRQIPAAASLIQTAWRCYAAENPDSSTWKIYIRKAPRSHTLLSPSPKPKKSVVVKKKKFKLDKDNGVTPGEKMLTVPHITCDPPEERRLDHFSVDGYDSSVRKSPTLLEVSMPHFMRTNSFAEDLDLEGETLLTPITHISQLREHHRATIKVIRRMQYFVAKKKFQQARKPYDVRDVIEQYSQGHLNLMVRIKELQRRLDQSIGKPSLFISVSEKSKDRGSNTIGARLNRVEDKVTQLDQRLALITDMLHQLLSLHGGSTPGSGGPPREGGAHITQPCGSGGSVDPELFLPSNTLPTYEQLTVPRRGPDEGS

The assay addresses Potassium voltage-gated channel subfamily KQT member 1 (Homo sapiens) (UniProt P51787). The assay can be described thus: KCNQ1 channel current potentiators, confirmation, orthogonal assay for KCNQ1 potentiator project, IonWorks patch clamp, KCNQ1-CHO cells (AID 493184). As to conditions: automated patch clamp current, at 10 µM. The method in brief:
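Assay system – CHO cells carrying KCNQ1 · Medium – pH 7.4 external bath · Probe or stimulus – depolarizing pulse to +40 mV from -90 mV · Compound dosing – one dose, 10 µM final · Measured by – automated perforated-patch electrophysiology · Measure – % potentiation of steady-state current relative to pre-compound · Repeats – two replicates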
(In patch-clamp work, channel activity is measured electrically.)
In the case of `O=C(COC(=O)CNC(=O)c1ccc(Cl)cc1Cl)Nc1cccc(S(=O)(=O)N2CCCC2)c1`, the outcome was inactive.
To `CCC(NC(=O)CCc1nnc(-c2cc(C)on2)o1)C12CC3CC(CC(C3)C1)C2` (stereo not given) belongs “inactive”.
`O=C(NC(=S)Nc1ccccc1)c1ccc(Br)o1`: the outcome was inactive.
In the case of `Fc1ccc(-c2csc(=S)[nH]2)cc1`, the outcome was inactive.
To `Cc1cc(C)cc(-n2ccnc2SCC(=O)Nc2nccs2)c1` belongs “inactive”; to `CCOC(=O)C1=C(O)c2ccccc2C(=O)/C1=C\c1ccc(CC)cc1`, “inactive”.
As to `CNC(=S)N/N=C/c1cc(Br)cc(Br)c1O`, the result was inactive.
To `Cc1cc(Br)ccc1OCC(=O)NNC(=O)c1cnccn1` belongs “inactive”; to `CCOC(=O)c1nnn(CC(=O)Nc2cc(Cl)ccc2C)c1C(=O)OCC`, “inactive”; to `C1=Nc2ccccc2CN1c1ccccc1`, “inactive”.
To `COc1cccc(N=Nc2ccc(O)c3ncccc23)c1` belongs “inactive”; to `Cc1ccccc1CC(=O)NC1CCN(Cc2ccccc2)CC1`, “inactive”.
To `CC(=O)NC(C1C(=O)CC(C)(C)CC1=O)(C(F)(F)F)C(F)(F)F` belongs “inactive”.
With `Cc1cc(C)nc(CCNC(=O)c2cc(COc3ccccc3)on2)n1`, the outcome was inactive.
To `CC(C)(C)c1ccc(Oc2ccc(N)cn2)cc1` belongs “inactive”; to `O=[N+]([O-])c1cc(C(F)(F)F)ccc1Oc1cccnc1[N+](=O)[O-]`, “inactive”; to `N=C1S/C(=C\c2ccco2)C(=O)N1c1nccs1`, “inactive”.
With `COc1ccc(Cl)cc1NC(=O)/C=C\C(=O)O` the entry was “inactive”; with `C[C@@H](NC(=O)OC(C)(C)C)c1nnc(S(=O)(=O)Cc2ccccc2)o1`, “inactive”; with `Cc1sc2nc(CN3CCOCC3)[nH]c(=S)c2c1C`, “inactive”.
Consider `C/C(=N\NC(=O)c1cc2ccccc2cc1O)c1ccc(C)o1`, for which the outcome was inactive.
To `Cc1nc(NC(=S)NC(=O)c2cccs2)ccc1Br` belongs “inactive”.
As for `CCOc1ccc(S(=O)(=O)Nc2cc(OC)ccc2OC)cc1`, the result was inactive.
To `Cn1c(SCc2ccc(C#N)cc2Cl)nc2ccccc21` belongs “inactive”; to `Cc1ccc(CN2CCN(/N=C/C(Br)=C\c3ccccc3)CC2)cc1`, “inactive”; to `CCOc1ccc(NC(=O)CN(C)C(=O)C2CCN(c3ncnc4sc(C)c(C)c34)CC2)cc1OCC`, “inactive”.
With `O=c1c(O)c(-c2cccs2)oc2ccc(Cl)cc12` the entry was “inactive”.
With `COc1ccc(C(=O)CC(=O)C(=O)Nc2ccccc2C(F)(F)F)cc1` the entry was “inactive”; with `O=C(NN=C1c2ccccc2-c2ccccc21)c1cccc(Br)c1`, “inactive”; with `O=C(NC(=S)NC1CCCc2ccccc21)c1ccco1` (stereo not given), “inactive”.
As to `COC(=O)COc1ccc(-c2ccccc2)cc1C=O`, the outcome was inactive.
Regarding `CC(=O)c1c(C)[nH]c(C(=O)Nc2cccc(C(F)(F)F)c2)c1C`, the outcome was inactive.
As for `CSc1nccc(-c2nn(-c3ccc(C)cc3)ccc2=O)n1`, the result was inactive.
With `COc1ccc2nc(N=Nc3ccc(O)c4ccccc34)sc2c1`, the outcome was inactive.
With `S=c1[nH]c(-c2ccccc2)cn1/N=C/c1cccc2ccccc12` the entry was “inactive”; with `O=C(C1CCN(Cc2ccccc2)CC1)N1CCN(C/C=C/c2ccccc2)CC1`, “inactive”; with `C=CCn1c(=S)[nH]c2nc3c(cc2c1=O)CCCC3`, “inactive”.
On to `COc1ccc(-c2nnc(Nc3nc4c(OC)cccc4s3)o2)cc1`, for which the result was inactive.
With `Cc1nc(NCCc2cnc[nH]2)c2oc3ccccc3c2n1` the entry was “inactive”; with `Cc1ccc(C)c(NC(=S)NNC(=O)c2csc3c2CCC(C)C3)c1` (stereo not given), “inactive”.
